# Compound activity from PubChem.
# Compounds with a hit are over-represented: about 3.7% of the library has one in this group of screens.
# KCNK3 inh: human KCNK3 channel inhibition, primary screen; O14649; CHO-KCNK3 thallium flux, FluxOR fluorescence; active compounds read low; B-score at 10 µM; hit rate 0.84% among 340,000; AID 602410;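 active means B-score under library mean minus 4 SD, starting fluorescence ratio at most library mean plus 5 SD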;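 further: more negative B-score means stronger inhibition of thallium flux through KCNK3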
# hERG protect: shields human hERG channel from block by proarrhythmic agents | activation (rescue from dofetilide block), less the hit threshold, % at 10 µM | AID 1511 | hit rate 0.51% among 310,000 | Q12809 | CHO-hERG, FluxOR thallium flux, dofetilide IC70 present;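 active means activation above the mean of controls blocked by dofetilide plus 5 SD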;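 further: thallium influx through hERG after potassium depolarization seen as dye fluorescence rise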
# KCNK9 inh: human KCNK9 channel inhibition; hit rate 1.2% among 310,000; B-score at 10 µM; HEK293 KCNK9, FluxOR thallium flux fluorescence; active compounds read low; Q9NPC2;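 active means ratio B-score over 3 SD below the library mean, with starting fluorescence within 5 SD of its mean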;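 further: negative B-score means less thallium flux so channel inhibition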
# Target sequence (Q9NPC2 whole entry, looked up): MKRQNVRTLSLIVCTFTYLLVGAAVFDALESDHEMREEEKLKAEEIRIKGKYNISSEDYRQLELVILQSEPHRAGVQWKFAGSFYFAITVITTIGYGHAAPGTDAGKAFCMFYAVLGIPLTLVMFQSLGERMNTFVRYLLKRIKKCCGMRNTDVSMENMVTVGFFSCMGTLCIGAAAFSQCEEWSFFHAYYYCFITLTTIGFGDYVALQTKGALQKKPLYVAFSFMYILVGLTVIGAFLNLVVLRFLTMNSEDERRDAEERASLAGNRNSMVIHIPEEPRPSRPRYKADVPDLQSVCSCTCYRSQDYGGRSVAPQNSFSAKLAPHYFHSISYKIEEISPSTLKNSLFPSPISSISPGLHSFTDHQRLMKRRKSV
# KCNQ1 inh: inhibitors of human KCNQ1 potassium channel; AID 2642; CHO-K1 KCNQ1, FluxOR thallium flux fluorescence; active compounds read high; hit rate 1.3% among 310,000; P51787; B-score at 10 µM;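 active means compounds whose thallium flux B-score, printed positive for inhibition, exceeds three library SD while starting fluorescence stays within three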;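 further: channel opened by potassium depolarization with thallium stimulus after 20 min compound exposure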
# Kir21 inh: blocks the mouse Kir2.1 inward-rectifier potassium channel | HEK293-Kir2.1, FluxOR thallium flux fluorescence; active compounds read low | B-score at 10 µM | hit rate 0.85% among 310,000 | AID 1672;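 active means fluorescence ratio B-score at or below minus 3 SD of library scores, with starting-brightness B-score within 2 SD, cut at about -4.2 in these data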;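 further: channel flux triggered by added potassium and thallium sulfate stimulus; B-score of peak minus minimum fluorescence over baseline after thallium stimulus; more negative B-score means stronger Kir2.1 block with less thallium influx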
# KCNQ1 act: human KCNQ1 channel potentiation or activation; CHO-K1 KCNQ1, thallium flux FluxOR fluorescence; active compounds read high; B-score at 10 µM; hit rate 0.35% among 310,000;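 active means fluorescence ratio B-score, a plate-corrected score, at least three library SD, with initial intensity B-score within 5 SD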
#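 Assay system: CHO-K1 cells stably expressing KCNQ1; Medium: assay buffer with matched DMSO; Also added: K+/Tl+ depolarizing stimulus; Dosing: single dose; Timing: dye 90 min, compound 20 min, room temperature; Measured by: kinetic FluxOR thallium fluorescence, 10-s 1-Hz baseline, 110-s post-stimulus read; Read-out: peak-minus-minimum fluorescence over initial fluorescence, negative-control normalized, B-scored.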
# * marks the source's active call; other numbers are inactive results; i = inactive; x = no result given.
SMILES,KCNK3 inh,hERG protect,KCNK9 inh,KCNQ1 inh,Kir21 inh,KCNQ1 act
COc1ccc(CN(C)C(=O)c2cc(-c3ccccc3)nc3ccc(C)cc23)c(OC)c1OC,i,-34,i,6*,-0.8,i
Oc1ccc(N=Nc2n[nH]c(-c3ccccc3)n2)cc1,i,-7,i,i,0.79,i
COC(=O)c1nn(-c2ccccc2)c(Cl)c1/C=N/O,i,-20,i,i,1.7,i
CCOC(=O)N1CCN(C(=O)c2ccc(OC(C)=O)cc2)CC1,i,-7,i,i,-1.2,i
CNc1oc(Cc2cccc3ccccc23)nc1C#N,i,-13,i,i,1,i
C(=C\c1ccccc1)/CSc1nnc(-c2ccncc2)n1Cc1ccco1,i,-8,i,i,-5.1*,i
COC(=O)[C@H](Cc1ccccc1)NC(=O)O[C@H]1C(=O)c2ccc(OC)cc2O[C@@H]1c1ccc2c(c1)OCO2,x,-10,i,i,-0.42,i
COC(=O)c1sccc1NC(=O)c1c(Cl)cccc1Cl,i,4.7*,i,i,0.02,i
CC(Oc1ccc(Cl)cc1Cl)C(=O)NC(=S)N1CCc2ccccc21 (centres undefined),i,28*,i,i,-2.1,9*
Cc1ccc(C(=O)N[C@H](C(=O)Nc2sccc2C(N)=O)C(C)C)cc1,i,-4,i,i,0.24,i
COc1ccc(C2c3ccc4ccccc4c3Oc3ncn(CCCN(C)C)c(=N)c32)cc1 (centres undefined),i,-14,i,i,-7.2*,i
O=C(/C=C/c1ccccc1[N+](=O)[O-])NCCCN1CCCC1=O,i,-11,i,i,-0.31,i
CCOC(=O)COc1ccccc1/C=N\NC(=O)c1cc2c(ccc3ccccc32)o1,i,-18,-6.8*,10*,2.1,i
CC(=O)N=C1C=CC(=CN(O)C(C)(C)Cc2ccccc2)C=C1,i,-12,i,i,0.18,i
COc1ccc(-c2[nH]ncc2CNC(C)c2ccccc2Cl)cc1F (centres undefined),i,-8,i,i,-7.3*,i
Cc1noc(C)c1COc1ccccc1C(=O)NCCc1ccccc1,i,x,x,x,x,x
O=[N+]([O-])c1cccc(-c2ccc(/C=N/Nc3nc(N4CCCCC4)nc(N4CCCCC4)n3)o2)c1,i,-16,i,7*,0.29,i
Cc1nc(N2CCN(Cc3ccccc3)CC2)nc2c1C(=O)CC(c1ccco1)C2 (centres undefined),i,-12,i,i,-5.3*,i
Nn1c(SCC(=O)Nc2ccc(F)cc2)nnc1C1CCCCC1,i,4.9*,i,i,0.07,i
CCCCn1nc(C(=O)Nc2ccc(-n3cnnn3)cc2)c2ccccc2c1=O,i,x,x,x,x,x
COc1ccc(C(C(=O)NC(C)(C)C)N(C(=O)CCC(=O)Nc2cc(C)on2)c2cccc(F)c2)cc1 (centres undefined),i,7.1*,i,i,0.08,24*
Oc1ccc2ccccc2c1C=Nc1cc(C(F)(F)F)ccc1N1CCCC1,i,-5,i,i,0.75,i
O=S(=O)(c1ccc(NC(=S)NCc2ccc(F)cc2)cc1)N1CCOCC1,i,-12,i,i,-0.93,i
Cc1cc(C)n(-c2nc(NCCN(C)C)c3c4c(sc3n2)COC(C)(C)C4)n1,i,-12,i,i,-1.1,i
Cn1c(-c2ccc3c(c2)OCO3)cnc1NCc1ccc(Cl)cc1,i,-16,i,11*,-11*,i
SMILES,KCNK3 inh,hERG protect,KCNK9 inh,KCNQ1 inh,Kir21 inh,KCNQ1 act
CC1(C)CC(N2CCN(CCO)CC2)=CC(=S)N1,i,-6,i,i,-0.52,10*
CN(C)CC1CCCCC1OC(=O)c1ccc(Cl)cc1 (centres undefined),i,-10,i,i,0.54,i
O=C1CC(=C(c2ccccc2)c2ccccc2)C(=O)N1CCCCN1CCN(c2cccc(Cl)c2)CC1,i,-19,i,i,0.68,i
O=C(CSCc1ccco1)Nc1cc(C(F)(F)F)ccc1N1CCOCC1,i,-6,-6.7*,i,-1.9,i
CN(C)S(=O)(=O)c1cccc(NC(=S)Nc2cc(Cl)cc(Cl)c2)c1,i,-24,i,7*,-2.4,i
O=C(/C=C/c1ccc([N+](=O)[O-])cc1)c1cccnc1,i,-17,i,i,-4.3*,i
CC(C)c1nc2n[nH]c(N)c2c2c1CCCC2,i,2,i,i,-6.8*,i
